One data set deals with AURKA pre-mRNA. Briefly: Modulation of splicing in AURKA pre-mRNA in human HCT-116 cells assessed as effect on exon 4 skipping at 5.6 uM incubated for 4 hrs by qRT-PCR analysis. Format: functional, cell-based. Conditions: filed as modulator. (In general: In qPCR the cycle at which signal appears reflects the starting amount.)
The test system of the next data set is SF3B2 pre-mRNA. Briefly: Modulation of splicing in SF3B2 pre-mRNA in human HCT-116 cells assessed as intron 10 retention level at 5.6 uM incubated for 4 hrs by qRT-PCR analysis. Conditions: filed as modulator. The class given is functional, cell-based. The procedure, abridged: (§1)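 HCT-116 cells in supplemented McCoy's 5a, compound added from DMSO stock to a final 0.5% DMSO, 4 h at a single standardized concentration per analogue. Total RNA isolated and DNase-treated (1 µg). qPCR used 2.5 µM each primer on 5 ng cDNA, 40 cycles. Intron retention was computed by the 2^-CT method relative to GAPDH and expressed versus untreated cells set to 1.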

Data set [1] is described as follows: Cytotoxicity against human HCT-116 cells assessed as cell growth inhibition incubated for 72 hrs by MTS assay. The class given is toxicity, cell-based. The method in brief: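 HCT-116 cells (ATCC; split every other day, no more than five generations, mycoplasma-tested) plated at 5 × 10³ cells/well in supplemented McCoy's 5a and grown 24 h at 37 °C, 5% CO₂. Compound added from DMSO (0.5% DMSO final) for 72 h. Cells washed with PBS, MTS reagent added for 2 h at 37 °C, A490 read against A690. GI₅₀ fitted from dose curves of 3 biological replicates.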
Background: Tetrazolium dyes change colour on reduction, which living cells bring about.

Another data set has as its system DNAJB1 pre-mRNA. Briefly: Modulation of splicing in DNAJB1 pre-mRNA in human HCT-116 cells assessed as intron 2 retention level at 5.6 uM incubated for 4 hrs by qRT-PCR analysis. The class given is functional, cell-based. Conditions: filed as modulator.
Data set [2] deals with HCT-116. The experiment in a line: Cytotoxicity against human HCT-116 cells assessed as reduction in cell viability at 500 nM incubated for 24 hrs by MTS assay. Format: toxicity, cell-based. Conditions: hct-116, 24 h, 0.5 µM. The procedure, abridged: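 HCT-116 cells plated at 5 × 10³ cells/well in supplemented McCoy's 5a and grown 24 h at 37 °C, 5% CO₂. Compound given at 500 nM, the top dose of the 24 h splicing series, in 0.5% DMSO for 24 h. Cells washed with PBS, MTS reagent added for 2 h at 37 °C, A490 read against A690.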

A further data set concerns SF3A1 pre-mRNA. The experiment in a line: Modulation of splicing in SF3A1 pre-mRNA in human HCT-116 cells assessed as intron 6 retention level at 5.6 uM incubated for 4 hrs by qRT-PCR analysis. Format: functional, cell-based. Conditions: filed as modulator.
The subject of another data set is SF3A3 pre-mRNA. Briefly: Modulation of splicing in SF3A3 pre-mRNA in human HCT-116 cells assessed as intron 5 retention level at 5.6 uM incubated for 4 hrs by qRT-PCR analysis. Conditions: filed as modulator. Format: functional, cell-based.
Data set [3] has as its system HCT-116. Briefly: Cytotoxicity against human HCT-116 cells assessed as reduction in cell viability at 5.6 uM incubated for 4 hrs by MTS assay. Format: toxicity, cell-based. Conditions: hct-116, 4 h.
The subject of the next data set is SF3B1 pre-mRNA. Briefly: Modulation of splicing in SF3B1 pre-mRNA in human HCT-116 cells assessed as intron 13 retention level at 5.6 uM incubated for 4 hrs by qRT-PCR analysis. The class given is functional, cell-based. Conditions: filed as modulator. The procedure, abridged:
as §1

Active and inactive are the calls of the source. No cut-off for these calls is given here. Some results are limits rather than exact numbers.

1 molecule from ChEMBL document CHEMBL5338772, “Stereochemical Control of Splice Modulation in FD-895 Analogues” (J Med Chem, 2023) can be followed below.

Turning to `CC[C@@H](OC)[C@H](C)[C@H]1O[C@@H]1[C@@H](O)[C@H](C)/C=C/C=C(\C)[C@H]1OC(=O)C[C@H](O)CC[C@@](C)(O)[C@@H](OC(C)=O)/C=C/[C@@H]1C`, in the data set on AURKA pre-mRNA, the result was Active. For the same molecule, the Activity is over 3 in the data set with SF3B2 pre-mRNA; over 3 in the data set on DNAJB1 pre-mRNA; “Non-Toxic” in the data set on HCT-116 [2]; over 3 with SF3A1 pre-mRNA; under 3 in the data set on SF3A3 pre-mRNA; “Non-Toxic” with HCT-116 [3]. Further, the Activity in the data set with SF3B1 pre-mRNA was under 3. Moreover, in [1], the GI50 (usually the concentration that inhibits growth by half) at 72 h came to 285 nM.
